Test results published in ChEMBL document CHEMBL1124366, “Synthesis and biological properties of N63-carboxamides of teicoplanin antibiotics. Structure-activity relationships” (J Med Chem, 1989).
≈ marks a conversion by molar mass, not a printed value.

Experiments:
Streptococcus pneumoniae = assay: In vitro minimum inhibitory concentration against Streptococcus pneumoniae UC41; format: functional
Proteus vulgaris = assay: In vitro minimum inhibitory concentration against Proteus vulgaris X 19 ATCC 881; format: functional
Streptococcus pyogenes [1] = assay: In vitro minimum inhibitory concentration against Streptococcus pyogenes C 203; format: functional
Enterococcus faecalis = assay: In vitro minimum inhibitory concentration against Streptococcus faecalis ATCC 7080; format: functional
[2] = test system: Ac2-L-Lys-D-Ala-D-Ala peptide; assay: Association constant with Ac2-L-Lys-D-Ala-D-Ala
In short: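 UV difference spectroscopy at 24 ± 2 °C in 4-cm unthermostated cells. Antibiotic was at 30 μM in 10% MeOH in sodium phosphate buffer, pH 9, and titrated with Ac2-L-Lys-D-Ala-D-Ala. ΔA was monitored at 294 nm. Ka was taken from the slope of a Scatchard plot.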

Staphylococcus aureus = assay: In vitro minimum inhibitory concentration against Staphylococcus aureus Tour; format: functional
Streptococcus pyogenes [3] = assay: Subcutaneously administration into mice infected with Streptococcus pyogenes C 203; format: functional; conditions: sc
In short: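 Mice (five per treatment group, five groups) infected intraperitoneally with about 10⁵ cells of Strep. pyogenes C 203, about 100× the LD50. ED50 (mg/kg) was calculated from the percentage of mice surviving at each dose on day 7.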

Escherichia coli = assay: In vitro minimum inhibitory concentration against Escherichia coli SKF 12140; format: functional
[4] = test system: Staphylococcus epidermidis; assay: In vitro minimum inhibitory concentration against Staphylococcus epidermis ATCC 12228; format: functional
[5] = test system: Staphylococcus haemolyticus; assay: In vitro minimum inhibitory concentration against Staphylococcus hemolyticus 602 cell line; format: functional; conditions: strain 602
Pseudomonas aeruginosa = assay: In vitro minimum inhibitory concentration against Pseudomonas aeruginosa ATCC 10145; format: functional

For CC(=O)NC1C(O[C@@H]2c3ccc(c(Cl)c3)Oc3cc4cc(c3O)Oc3ccc(cc3Cl)C[C@H]3NC(=O)[C@H](N)c5ccc(O)c(c5)Oc5cc(O)cc(c5)[C@H](NC3=O)C(=O)N[C@H]4C(=O)N[C@H]3C(=O)N[C@@H]2C(=O)N[C@H](C(=O)NCCCN(C)C)c2cc(O)cc(O)c2-c2cc3ccc2O)OC(CO)C(O)C1O (stereo partly specified), the MIC (Streptococcus pneumoniae) was 0.25 µg/mL (≈ 0.168 µM), the MIC (Proteus vulgaris) was > 128 µg/mL and the MIC (Streptococcus pyogenes [1]) was 0.12 µg/mL (≈ 0.0807 µM). It also gave an MIC (Enterococcus faecalis) of 0.25 µg/mL (≈ 0.168 µM), a Ka [2] of 54000 M⁻¹ and an MIC (Staphylococcus aureus) of 0.12 µg/mL (≈ 0.0807 µM). It also gave an ED50 (Streptococcus pyogenes [3]) of 2.2 mg/kg, an MIC (Escherichia coli) of 64 µg/mL (≈ 43.1 µM) and an MIC [4] of 0.06 µg/mL (≈ 0.0404 µM).
With CC(=O)N[C@@H]1[C@H](O[C@@H]2c3ccc(c(Cl)c3)Oc3cc4cc(c3O)Oc3ccc(cc3Cl)C[C@H]3NC(=O)[C@H](N)c5ccc(O)c(c5)Oc5cc(O)cc(c5)[C@H](NC3=O)C(=O)N[C@H]4C(=O)N[C@H]3C(=O)N[C@@H]2C(=O)N[C@H](C(=O)O)c2cc(O)cc(O)c2-c2cc3ccc2O)O[C@@H](CO)[C@@H](O)[C@@H]1O the MIC (Streptococcus pneumoniae) was 1 µg/mL (≈ 0.713 µM), the MIC (Proteus vulgaris) was > 128 µg/mL and the MIC (Streptococcus pyogenes [1]) was 0.5 µg/mL (≈ 0.357 µM). For the same compound, the MIC (Enterococcus faecalis) was 1 µg/mL (≈ 0.713 µM), the Ka [2] was 32000 M⁻¹ and the MIC (Staphylococcus aureus) was 0.5 µg/mL (≈ 0.357 µM). The ED50 (Streptococcus pyogenes [3]) was 2.46 mg/kg, the MIC (Escherichia coli) was > 128 µg/mL and the MIC [4] was 0.12 µg/mL (≈ 0.0856 µM).
In the case of CC(=O)NC1C(O[C@@H]2c3ccc(c(Cl)c3)Oc3cc4cc(c3O)Oc3ccc(cc3Cl)C[C@H]3NC(=O)[C@H](N)c5ccc(O)c(c5)Oc5cc(O)cc(c5)[C@H](NC3=O)C(=O)N[C@H]4C(=O)N[C@H]3C(=O)N[C@@H]2C(=O)N[C@H](C(=O)NCCN2CCOCC2)c2cc(O)cc(O)c2-c2cc3ccc2O)OC(CO)C(O)C1O (stereo partly specified), the MIC (Streptococcus pneumoniae) is reported as 1 µg/mL (≈ 0.66 µM), the MIC (Proteus vulgaris) is reported as > 128 µg/mL and the MIC (Streptococcus pyogenes [1]) is reported as 0.5 µg/mL (≈ 0.33 µM). The MIC (Enterococcus faecalis) was 0.5 µg/mL (≈ 0.33 µM), the Ka [2] was 34000 M⁻¹ and the MIC (Staphylococcus aureus) was 0.12 µg/mL (≈ 0.0792 µM). For the same compound, the MIC (Escherichia coli) was > 128 µg/mL and the MIC [4] was 0.12 µg/mL (≈ 0.0792 µM).
Compound N[C@H]1C(=O)N[C@@H]2Cc3ccc(c(Cl)c3)Oc3cc4cc(c3O)Oc3ccc(cc3Cl)[C@@H](O)[C@@H]3NC(=O)[C@H](NC(=O)[C@@H]4NC(=O)[C@@H](NC2=O)c2cc(O)cc(c2)Oc2cc1ccc2O)c1ccc(O)c(c1)-c1c(O)cc(O)cc1[C@@H](C(=O)NCCCN1CCOCC1)NC3=O has an MIC (Streptococcus pneumoniae) of 0.12 µg/mL (≈ 0.0906 µM), an MIC (Proteus vulgaris) of 64 µg/mL (≈ 48.3 µM) and an MIC (Streptococcus pyogenes [1]) of 0.06 µg/mL (≈ 0.0453 µM). It also gave an MIC [5] of 0.12 µg/mL (≈ 0.0906 µM), an MIC (Enterococcus faecalis) of 0.12 µg/mL (≈ 0.0906 µM) and an MIC (Staphylococcus aureus) of 0.06 µg/mL (≈ 0.0453 µM). For the same compound, the MIC (Pseudomonas aeruginosa) was 32 µg/mL (≈ 24.1 µM), the ED50 (Streptococcus pyogenes [3]) was 1.4 mg/kg and the MIC (Escherichia coli) was 8 µg/mL (≈ 6.04 µM). For the same compound, the MIC [4] was 0.06 µg/mL (≈ 0.0453 µM).
NCCCCCCNC(=O)[C@H]1NC(=O)[C@H]2NC(=O)[C@H](NC(=O)[C@@H]3NC(=O)[C@H]4NC(=O)[C@@H](Cc5ccc(c(Cl)c5)Oc5cc3cc(c5O)Oc3ccc(cc3Cl)[C@H]2O)NC(=O)[C@H](N)c2ccc(O)c(c2)Oc2cc(O)cc4c2)c2ccc(O)c(c2)-c2c(O)cc(O)cc21 was tested, and the MIC (Streptococcus pneumoniae) was 0.06 µg/mL (≈ 0.0463 µM), the MIC (Proteus vulgaris) was 64 µg/mL (≈ 49.3 µM) and the MIC (Streptococcus pyogenes [1]) was 0.06 µg/mL (≈ 0.0463 µM). It also gave an MIC [5] of 0.12 µg/mL (≈ 0.0925 µM), an MIC (Enterococcus faecalis) of 0.12 µg/mL (≈ 0.0925 µM) and an MIC (Staphylococcus aureus) of 0.06 µg/mL (≈ 0.0463 µM). It also gave an MIC (Pseudomonas aeruginosa) of 64 µg/mL (≈ 49.3 µM), an ED50 (Streptococcus pyogenes [3]) of 0.54 mg/kg and an MIC (Escherichia coli) of 4 µg/mL (≈ 3.08 µM). For the same compound, the MIC [4] was 0.06 µg/mL (≈ 0.0463 µM).
With CNCCN(C)C(=O)[C@H]1NC(=O)[C@H]2NC(=O)[C@H](NC(=O)[C@@H]3NC(=O)[C@H]4NC(=O)[C@@H](Cc5ccc(c(Cl)c5)Oc5cc3cc(c5O)Oc3ccc(cc3Cl)[C@H]2O)NC(=O)[C@H](N)c2ccc(O)c(c2)Oc2cc(O)cc4c2)c2ccc(O)c(c2)-c2c(O)cc(O)cc21 the MIC (Streptococcus pneumoniae) was 0.12 µg/mL (≈ 0.0946 µM), the MIC (Proteus vulgaris) was > 128 µg/mL and the MIC (Streptococcus pyogenes [1]) was 0.12 µg/mL (≈ 0.0946 µM). For the same compound, the MIC [5] was 0.12 µg/mL (≈ 0.0946 µM), the MIC (Enterococcus faecalis) was 0.12 µg/mL (≈ 0.0946 µM) and the MIC (Staphylococcus aureus) was 0.12 µg/mL (≈ 0.0946 µM). It also gave an MIC (Pseudomonas aeruginosa) of 64 µg/mL (≈ 50.4 µM), an ED50 (Streptococcus pyogenes [3]) of 1.25 mg/kg and an MIC (Escherichia coli) of 16 µg/mL (≈ 12.6 µM). For the same compound, the MIC [4] was 0.06 µg/mL (≈ 0.0473 µM).
